Test results: ChEMBL document CHEMBL4819106, “Aminopyrazole based CDK9 PROTAC sensitizes pancreatic cancer cells to venetoclax” (Bioorg Med Chem Lett, 2021)

Test system: MIA PaCa-2
Assay: Antiproliferative activity against human MIA PaCa-2 cells assessed as cell growth inhibition at 5 uM measured after 3 days by Prestoblue assay relative to control
Assay type: functional
Details: MIA PaCa-2, 72 h, time 3 day, read-out: GI
Outline: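 MiaPaCa2 cells were exposed for 3 days to single agents (Bcl2-family inhibitors or CDK9 degrader) at equimolar concentration. Viability was read by PrestoBlue.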

## CC1(C)CCC(c2ccc(Cl)cc2)=C(CN2CCN(c3ccc(C(=O)NS(=O)(=O)c4ccc(N[C@H](CCN5CCOCC5)CSc5ccccc5)c(S(=O)(=O)C(F)(F)F)c4)cc3)CC2)C1 [NAVITOCLAX]
  inhibition of growth at 5 µM: 50%
